In series [1] the test system is Mus musculus. Put plainly: Antinociceptive activity in Swiss mouse by inhibition of acetic acid-induced abdominal constriction at 10 mg/kg, ip after 20 mins. The following applies: Abdomen, route intraperitoneal. Format: functional. Put shortly:
(§1)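 Male Swiss mice (25–30 g) were pretreated i.p. 30 min before i.p. acetic acid (0.6%): 10 mg/kg for screening, or 3, 6 and 10 mg/kg for dose-response. Controls received vehicle (0.9% NaCl and Tween 80, 10 ml/kg i.p.). Abdominal constrictions plus stretching were counted cumulatively over 20 min at 23 ± 2 °C. Inhibition is relative to controls; ID50 by linear regression.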

Series [2] is described as follows: Lipophilicity, log P of the compound. The series is classed as physicochemical. The following applies: octanol/water.
The test system of series [3] is Mus musculus. Put plainly: Antinociceptive activity in po dosed Swiss mouse by inhibition of acetic acid-induced abdominal constriction. The series is classed as functional. Conditions: Abdomen, read-out: ID50 (the source's name). In outline: (§2)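 Oral dosing of male Swiss mice (25–30 g) at 100, 250 and 500 mg/kg, 30 min before i.p. acetic acid (0.6%). Vehicle was Tween 80 in 0.9% NaCl. Abdominal constrictions with stretching were counted cumulatively for 20 min at 23 ± 2 °C. Inhibition is relative to vehicle controls; mean ± SEM of six values.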

The subject of series [4] is Mus musculus. Kind of series: Antinociceptive activity in Swiss mouse by inhibition of acetic acid-induced abdominal constriction at 100 mg/kg, po after 20 mins. The arrangement: scale not given: the % may be the effect or the level left. Format: functional, Abdomen. In outline:
as §2

Series [5] concerns Mus musculus. Kind of series: Antinociceptive activity in Swiss mouse by inhibition of acetic acid-induced abdominal constriction at 250 mg/kg, po after 20 mins. Also noted: scale not given: the % may be the effect or the level left. Format: functional, Abdomen. Put shortly:
as §2

The subject of series [6] is Mus musculus. Put plainly: Antinociceptive activity in Swiss mouse by inhibition of acetic acid-induced abdominal constriction at 500 mg/kg, po after 20 mins. Format: functional, Abdomen. Also noted: scale not given: the % may be the effect or the level left. Put shortly: as §2
The test system of series [7] is Mus musculus. Put plainly: Antinociceptive activity against formalin-induced pain in Swiss mouse assessed as reduction of time spent in paw licking and biting at 10 mg/kg, ip after 0 to 5 mins. Conditions: route intraperitoneal. Also noted: scale not given: the % may be the effect or the level left. The series is classed as functional. In outline:
(§3)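 Swiss mice, 6–8 per group, housed at 22 ± 2 °C on a 12 h light/dark cycle. Compound given i.p. at 6, 10 or 30 mg/kg in Tween 80/0.9% NaCl vehicle (Tween ≤5%) before intraplantar formalin. Licking was scored for the first phase (0–5 min) and second phase (15–30 min). Mean ± SEM of six values; ID50 by linear regression with 95% confidence limits.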

Series [8] concerns Mus musculus. Kind of series: Antinociceptive activity against formalin-induced pain in Swiss mouse assessed as reduction of time spent in paw licking and biting at 30 mg/kg, ip after 0 to 5 mins. The series is classed as functional. The arrangement: scale not given: the % may be the effect or the level left. Conditions: route intraperitoneal. In outline: as §3
The subject of series [9] is Mus musculus. Kind of series: Antinociceptive activity against formalin-induced pain in Swiss mouse assessed as reduction of time spent in paw licking and biting at 10 mg/kg, ip after 15 to 30 mins. The series is classed as functional. Also noted: scale not given: the % may be the effect or the level left. The following applies: route intraperitoneal. Put shortly:
as §3

For series [10], the system named is Mus musculus. Put plainly: Antinociceptive activity against formalin-induced pain in Swiss mouse assessed as reduction of time spent in paw licking and biting at 30 mg/kg, ip after 15 to 30 mins. The following applies: route intraperitoneal. Also noted: scale not given: the % may be the effect or the level left. The series is classed as functional. Put shortly: as §3

Series [11] deals with Mus musculus. Kind of series: Antinociceptive activity against capsaicin-induced neurogenic pain in Swiss mouse by reduction of paw licking response at 30 mg/kg, ip. The series is classed as functional. The arrangement: scale not given: the % may be the effect or the level left. The following applies: route intraperitoneal. Put shortly:
(§4)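 Capsaicin dissolved in absolute ethanol (final ≤5%), injected intraplantarly. Test compound given i.p. at 10, 30 and 60 mg/kg, 30 min before capsaicin, in Tween 80 plus 0.9% NaCl. Time spent licking the injected paw was timed over 5 min. Data are mean ± SEM; ID50 from linear regression as geometric mean with 95% confidence limits. ANOVA with Newman–Keuls test.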

The test system of series [12] is Mus musculus. Put plainly: Antinociceptive activity against capsaicin-induced neurogenic pain in Swiss mouse by reduction of paw licking response at 60 mg/kg, ip. Format: functional. Also noted: scale not given: the % may be the effect or the level left. Conditions: route intraperitoneal. Put shortly:
as §4

Series [13] deals with Mus musculus. Kind of series: Antinociceptive activity against glutamate-induced pain in Swiss mouse assessed as reduction in time spent on paw licking and biting at 10 mg/kg, ip. Format: functional. Also noted: scale not given: the % may be the effect or the level left. Conditions: route intraperitoneal. Put shortly:
(§5)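 Dosing was i.p. at 10, 30 or 60 mg/kg, 30 min before intraplantar glutamate (30 µmol/paw) into the right hindpaw. Time spent licking or biting the injected paw was timed from 0 to 15 min. Mean ± SEM of six values; ID50 from linear regression as geometric mean with 95% confidence limits. ANOVA with Newman–Keuls test.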

Series [14] has as its system Mus musculus. Put plainly: Antinociceptive activity against glutamate-induced pain in Swiss mouse assessed as reduction in time spent on paw licking and biting at 30 mg/kg, ip. Format: functional. Also noted: scale not given: the % may be the effect or the level left. The following applies: route intraperitoneal. Put shortly:
as §5

The test system of series [15] is Mus musculus. Kind of series: Antinociceptive activity against glutamate-induced pain in Swiss mouse assessed as reduction in time spent on paw licking and biting at 60 mg/kg, ip. Conditions: route intraperitoneal. Also noted: scale not given: the % may be the effect or the level left. The series is classed as functional. Put shortly:
as §5

Series [16] relates to Mus musculus. Put plainly: Antinociceptive activity in Swiss mouse assessed as reduction in response latency at 10 mg/kg, ip after 30 mins by hot plate method. Also noted: dose 10 mg/kg. Format: functional, organism-based. In outline:
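Mice received saline, morphine 10 mg/kg s.c., or test compound 10 mg/kg i.p. 30 min before testing on a hot plate at 56 ± 1 °C. Latency to hindpaw licking, paw shaking or jumping was recorded. Mice with baseline latency above 20 s were excluded; cut-off was 30 s. Mean ± SEM of six values.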

Series [17] concerns Mus musculus. Kind of series: Antinociceptive activity in ip dosed Swiss mouse by inhibition of acetic acid-induced abdominal constriction after 20 mins. Format: functional. The following applies: Abdomen, read-out: ID50 (the source's name). Put shortly: as §1
Series [18] has as its system Mus musculus. Kind of series: Antinociceptive activity in ip dosed Swiss mouse by inhibition of formalin induced pain after 0 to 5 mins. Format: functional. The following applies: read-out: ID50 (the source's name). Put shortly:
as §3

For series [19], the system named is Mus musculus. Kind of series: Antinociceptive activity in ip dosed Swiss mouse by inhibition of formalin induced pain after 15 to 30 mins. Conditions: read-out: ID50 (the source's name). The series is classed as functional. In outline: as §3
Series [20] relates to Mus musculus. Put plainly: Antinociceptive activity against capsaicin-induced neurogenic pain in ip dosed Swiss mouse by reduction of paw licking response. The series is classed as functional. Put shortly:
as §4

Series [21] deals with Mus musculus. Kind of series: Antinociceptive activity against glutamate-induced pain in ip dosed Swiss mouse assessed as reduction in time spent on paw licking and biting. The series is classed as functional. Put shortly:
as §5

For series [22], the system named is Mus musculus. Kind of series: Antinociceptive activity against formalin-induced pain in ip dosed Swiss mouse assessed as reduction of time spent in paw licking. The series is classed as functional. The following applies: for ED50: read-out: ID50 (the source's name). Put shortly:
as §3

The mark [23] stands for this setting: read-out: ID50 (the source's name).

Consider 13 compounds from ChEMBL document CHEMBL1155293 (Eur J Med Chem, 2009).

The source made the active and inactive calls.

In general, inhibition in vivo refers to the change of the read-out against control, counted positive when it falls. As usually defined, the logP is a log measure of how a compound divides between an organic and an aqueous phase. Regarding `O=C(/C=C/c1ccc(O)c(O)c1)OCCc1ccccc1` [CAFFEIC ACID PHENETHYL ESTER], the inhibition in vivo at 10 mg/kg in the series with Mus musculus [1] worked out at 27.5%. In addition, the logP in series [2] was determined as 3.36.
`O=C(O)/C=C/c1ccc(O)c(O)c1` [CAFFEIC ACID] showed an inhibition in vivo at 10 mg/kg in the series on Mus musculus [1] of 34.6%.
On to `CCCCOC(=O)/C=C/c1ccc(O)c(O)c1` [BUTYL CAFFEATE], for which at 10 mg/kg the inhibition in vivo with Mus musculus [1] was 45%. The logP in series [2] stood at 2.99.
On to `CCCCCCCCOC(=O)/C=C/c1ccc(O)c(O)c1`, for which the inhibition in vivo at 10 mg/kg in the series on Mus musculus [1] came to 46.2%. The logP in series [2] came to 5.02.
Consider `CC(C)CCOC(=O)/C=C/c1ccc(O)c(O)c1`, for which testing at 10 mg/kg in the series with Mus musculus [1] gave an inhibition in vivo of 75.8%. Besides, in [2], the logP came to 3.21.
Compound `CC(C)OC(=O)/C=C/c1ccc(O)c(O)c1` yielded an inhibition in vivo at 10 mg/kg with Mus musculus [1] of 31%. This compound also showed a log partition coefficient (logP) in [2] of 2.3.
For `CC(C)COC(=O)/C=C/c1ccc(O)c(O)c1`, in that order: 52% and 2.68.
In turn, `CCCCCCCCCCCCOC(=O)/C=C/c1ccc(O)c(O)c1` came in with an inhibition in vivo at 10 mg/kg in the series with Mus musculus [1] of 78.8%. Moreover, the ED50 was at least 500 mg/kg with Mus musculus [3]; 5.25 mg/kg in the series with Mus musculus [17]; 26.2 mg/kg in the series with Mus musculus [18]; 23.8 mg/kg in the series on Mus musculus [19]; 46.6 mg/kg with Mus musculus [20] (setting [23]); 38.4 mg/kg in the series with Mus musculus [21] (setting [23]). Moreover, the Activity was found to be 22.2% in the series with Mus musculus [4]; 32.4% with Mus musculus [5]; 45.7% in the series with Mus musculus [6]; 20.7% in the series on Mus musculus [7]; 56.2% in the series on Mus musculus [8]; 34.4% in the series with Mus musculus [9]. Moreover, the Activity in the series with Mus musculus [10] was 56.8%; in the series on Mus musculus [11], 36.9%; in the series on Mus musculus [12], 58.6%; with Mus musculus [13] it was 25.6%; in the series on Mus musculus [14] it was 46.3%; in the series with Mus musculus [15], 65.2%. Also, the Activity result in the series with Mus musculus [20], in the series with Mus musculus [21] and in the series on Mus musculus [22] was “Dose-dependent effect” throughout. The result with Mus musculus [16] was inactive. The logP in series [2] was 7.04.
The compound `O=C(/C=C/c1ccc(O)c(O)c1)OCc1ccccc1` [BENZYL CAFFEATE] had an inhibition in vivo at 10 mg/kg in the series with Mus musculus [1] of 8.8%. Further, in series [2], the logP was 3.15.
For `CCOC(=O)/C=C/c1ccc(O)c(O)c1` [ETHYL CAFFEATE], in that order: 58.1% and 1.93.
In the series on Mus musculus [1], `CC(=O)Oc1ccccc1C(=O)O` [ASPIRIN] registered an inhibition in vivo at 10 mg/kg of 35%. Moreover, the ED50 with Mus musculus [17] stood at 125 µmol/kg; in the series with Mus musculus [22], 123 µmol/kg. In addition, in [2], the logP worked out at 0.68.
On to `COC(=O)/C=C/c1ccc(O)c(O)c1` [METHYLCAFFEATE], for which the inhibition in vivo at 10 mg/kg in the series on Mus musculus [1] was determined as 54.5%. The same compound had a logP in [2] of 1.56.
As to `CC(=O)Nc1ccc(O)cc1` [ACETAMINOPHEN], in the series on Mus musculus [1], testing at 10 mg/kg gave an inhibition in vivo of 38%. In addition, the ED50 amounted to 133 µmol/kg in the series on Mus musculus [17] and 120 µmol/kg in the series with Mus musculus [22]. The compound also had a logP in series [2] of 1.43.
